High-throughput results deposited in PubChem by The Scripps Research Institute Molecular Screening Center.
GPR7 antagonist: blocks human GPR7 receptor signaling | 1.1% of 290,000 active | P48145 | inhibition, % at 4.4 µM | AID 1861 | GPR7-expressing cells, fluorescence antagonist assay; in the data active means inhibition above about 16%, passing the limit was not always enough;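 further: cells stimulated with the agonist NPW; 0% = agonist with vehicle and 100% = vehicle without agonist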
Target sequence (P48145 whole entry, looked up): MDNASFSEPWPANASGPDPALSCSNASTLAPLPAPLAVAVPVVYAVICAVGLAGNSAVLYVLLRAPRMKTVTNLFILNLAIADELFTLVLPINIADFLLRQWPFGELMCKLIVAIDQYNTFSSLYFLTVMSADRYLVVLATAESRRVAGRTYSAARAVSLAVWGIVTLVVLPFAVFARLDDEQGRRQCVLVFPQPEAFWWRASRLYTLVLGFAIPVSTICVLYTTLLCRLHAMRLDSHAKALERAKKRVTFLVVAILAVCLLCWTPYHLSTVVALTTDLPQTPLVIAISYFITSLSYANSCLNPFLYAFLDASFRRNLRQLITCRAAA
TAAR1 antag: antagonists of human TAAR1; Q96RJ0; CHO RD-HGA16 TAAR1, Fluo-8 calcium fluorescence, antagonist; inhibition, % at 3 µM; 1.5% of 360,000 active; AID 624466;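 active means inhibition above a per-plate cutoff, the mean inhibition of test compounds on that plate plus 3 SD, cut at about 49% in these data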;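 further: 0% = DMSO plus EC80 beta-PEA response and 100% = DMSO alone without agonist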
Target sequence (Q96RJ0 whole entry, looked up): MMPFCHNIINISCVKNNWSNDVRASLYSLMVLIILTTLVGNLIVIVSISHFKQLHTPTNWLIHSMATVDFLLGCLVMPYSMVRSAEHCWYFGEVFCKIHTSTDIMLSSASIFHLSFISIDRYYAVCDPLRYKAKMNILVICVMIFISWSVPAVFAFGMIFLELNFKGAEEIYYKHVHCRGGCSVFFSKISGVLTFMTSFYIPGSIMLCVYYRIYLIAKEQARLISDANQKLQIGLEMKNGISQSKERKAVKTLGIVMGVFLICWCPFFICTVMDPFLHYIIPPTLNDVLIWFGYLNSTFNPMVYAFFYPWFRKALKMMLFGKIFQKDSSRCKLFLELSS
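Test system: hTAAR1-expressing CHO RD-HGA16 cells, Gα16-coupled; Probe or stimulus: EC80 β-phenethylamine stimulus; Compound dosing: single nominal final test compound concentration of 3 µM; Timing: 140 s kinetic read after compound, 140 s after agonist; Signal: Fluo-8 calcium-sensitive fluorescence; Measure: % inhibition of agonist calcium response; Controls: DMSO and EC80 PEA controls.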
CHO parental Ca: signal in parental CHO cells, OX1R antagonist counter-screen | parental CHO-K1, ATP-induced calcium, Fluo-8 fluorescence | inhibition, % at 5.6 µM | 0.63% of 330,000 active;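 active means inhibition above that plate's mean sample inhibition plus 3 SD, cut at about 26% in these data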;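 further: 0% = ATP-challenged DMSO wells and 100% = DMSO wells without ATP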
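Assay system – parental CHO cells · Reagent – ATP stimulus · Detection – intracellular calcium via Fluo-8 no-wash fluorescent dye · Evaluation – percent inhibition of ATP-evoked calcium rise, normalized to controls · Controls – ATP wells versus no-ATP DMSO wells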
OX1R antag-1: blocks the human orexin 1 receptor; O43613; 0.43% of 330,000 active; CHO/OX1R cells, Fluo-8 calcium fluorescence, orexin A; inhibition, % at 5 µM;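 active means inhibition above its plate's threshold, mean inhibition of all tested compounds on the plate plus 3 SD, cut at about 37% in these data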;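 further: 0% = orexin A challenge wells and 100% = SB-334867-A antagonist wells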
TAAR1 agonist: human TAAR1 agonism | CHO RD-HGA16 TAAR1, Fluo-8 calcium fluorescence; vehicle wells 0%, saturating PEA agonist 100% | activation, % at 3 µM | 0.99% of 360,000 active;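 active means activation above the mean activation of all test compounds in the run plus 3 SD, cut at about 38% in these data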
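test system = CHO RD-HGA16 cells carrying human TAAR1 plus Gα16 | schedule = 17-24 h seeding, 75 min 37 °C dye, 30 min RT | compound dosing = 3 µM single concentration | control set = DMSO and PEA EC100 | replicates = n 1 | signal = Fluo-8 fluorescence, 5 s baseline then 140 s kinetic read | measure = percent activation vs PEA EC100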
OX1R antag-2: blocks the human orexin 1 receptor; O43613; OX1R-expressing cells, FRET antagonist read-out; inhibition, % at 6.6 µM; 1.8% of 330,000 active; AID 485270; in the data active means inhibition mostly above about 38%, no sharp cut-off; inactive means mostly below about 40%;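 further: 0% = agonist challenge alone and 100% = reference antagonist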
The depositor's hits bear a star; · = no result shown. A selection: hits, their analogues and other compounds. The true share with any hit is near 4.5%.

SMILES	GPR7 antagonist	TAAR1 antag	CHO parental Ca	OX1R antag-1	TAAR1 agonist	OX1R antag-2
CCN(CC)C(=O)CCCc1c[nH]c2ccccc12	13	5	3	-18	4	18
COc1ccc([C@@H]2CC=C(C(=O)O)[C@H](c3cccc(Cl)c3)N2S(=O)(=O)c2ccc(Cl)cc2)cc1	·	11	-13	8	1	62*
NC1=C(Br)C(=O)c2ccccc2C1=O	-5	-25	-12	-6	1	72*
COc1cc(/C=C/CN2CCC(C(=O)NC(c3ccc(F)cc3)c3ccc4ccccc4n3)CC2)ccc1OC(C)=O (centres undefined)	·	23	·	·	49*	·
O=C(NCCc1ccccc1)c1ccc(NC(=O)C2CCCCC2)cc1	·	49*	·	·	5	·
Cc1ccc(N2C(=O)c3cccc4c(C(=O)O)ccc(c34)C2=O)cc1	-2	6	-3	2	2	34
CC(=O)NNC(=S)NC(=O)c1cccc([N+](=O)[O-])c1	0	-27	0	15	2	34
C#CCN1C(=O)[C@]2(OCCC=C[C@H]2C)c2cc(OC)ccc21	·	11	·	·	1	·
O=C(Nc1nnc(-c2ccccc2)s1)c1ccccc1O	-21	-14	-3	-1	31	23
c1ccc2c(c1)CCN(c1ncnc3c1[nH]c1ccccc13)C2	·	58*	66*	80*	16	80*
CC(C)CCNC(=S)Nc1ccc([N+](=O)[O-])cc1	22*	28	28	39	6	45
CC(C)n1c(CNC(=O)c2ccccc2F)nnc1SCC(=O)c1ccc(F)cc1	·	-16	·	·	39*	·
FC(F)C(F)(F)C(F)(F)C(F)(F)c1cc(-c2ccccc2)n[nH]1	-3	27	87*	53*	20	42*
COc1ccccc1OC(=O)CCN1c2ccccc2Sc2ccccc21	-14	-10	-31	-32	-2	24
CCOC(=O)N1CCN(C(=O)CCCn2nnnc2CN2CCC(C)CC2)CC1	-3	-23	-3	-10	0	11
O=S1(=O)N[C@@H](Cc2ccccc2)COc2cccc(N3CCCCC3)c21	·	7	·	·	1	·
O=C1c2ccc([N+](=O)[O-])cc2C(=O)N1Cc1cccnc1	-16	-20	-2	-18	6	77*
CCOC(=O)c1cnc(-n2nc(C)cc2C)nc1Nc1ccc(OC)cc1	-10	7	-21	-39	-1	13
O=C(Nc1nnc([C@@H]2C[C@H](O)[C@@H](CO)O2)s1)c1cccc2ccccc12	·	-7	·	·	2	·
O=C(c1cc(COc2cccc3cnccc23)on1)N1CCCC(CCCO)C1 (centres undefined)	13	37	59*	26	12	51
Cc1ccc(C(=O)OCC(=O)NNC(=O)c2ccc([N+](=O)[O-])cc2)o1	·	-26	-11	-10	4	41*
O=C(Nc1ccc(C(=O)N2CCCCC2)cc1)[C@H]1O[C@@H](n2ccc(=O)[nH]c2=O)[C@H](O)[C@@H]1O	·	-30	·	·	2	·
CCn1c(SCc2nc(-c3ccccc3)no2)nc2ccccc21	-12	-13	-10	1	4	54*
Cc1cc(C)c2c(=O)n(CC(=O)NCCCN3CCN(c4ccccc4F)CC3)sc2n1	2	·	45*	39	·	2
CC(=O)N(Cc1ccccc1)c1ncc2c(n1)c(=O)c(C#N)c1ccccn12	6	-16	-15	4	-2	63*
SMILES	GPR7 antagonist	TAAR1 antag	CHO parental Ca	OX1R antag-1	TAAR1 agonist	OX1R antag-2
O=C(NCc1cccnc1)[C@@H]1CC=C[C@@H]2CCN(Cc3ccc(Cl)c(Cl)c3)C(=O)[C@@H]21	·	13	-16	-19	2	28
COc1ccc(C(=O)O/N=C(\N)c2ccccc2)c(OC)c1	-8	12	-10	-33	5	16
O=C(Nc1cccc2cccnc12)c1ccc(Br)o1	-11	-10	-16	9	7	75*
Cc1cc(OC2CCCCC2)nc(NCc2ccccc2)n1	1	-19	-27	-32	2	10
CC(=O)c1cccc(-c2cnc3c(NC=O)cc(-c4ccc(F)cc4)cn23)c1	·	28	·	·	9	·
Cc1nn(CC(=O)Nc2ccccc2)c(=O)c2ccccc12	-9	-13	-5	-15	9	18
CC[C@H](C)[C@@H](C(=O)NCCCCCCCCCCC(=O)N1CCN(C(=O)OC(C)(C)C)CC1)n1cc(CCCCCNC(=O)OC(C)(C)C)nn1	·	60*	43*	32	18	13
CSc1nnc(-c2ccc([N+](=O)[O-])cc2)o1	-6	10	-9	-3	2	62*
CCc1nc2ccc(C(=O)Nc3cccc(OCC(=O)N(C)C)c3)cn2c1N(C)Cc1cc2ccccc2s1	·	71*	·	·	9	·
CN(Cc1ccc(OC(F)F)cc1)C(=O)c1cccc(S(=O)(=O)N2CCN(Cc3ccccc3)CC2)c1	·	49*	·	·	5	·
C[C@@H]1CN([C@H](C)CO)S(=O)(=O)c2ccc(Br)cc2O[C@H]1CN(C)CC1CCOCC1	·	-3	·	·	0	·
COC(=O)c1ccc(/C=C/C(=O)OCC(=O)Nc2sccc2C(N)=O)cc1	·	·	22	33	·	56*
CCOC(=O)C1=C(C)NC(C)=C(C(=O)OCC)C1C(=O)OCC(=O)NCc1ccccc1OC	·	7	-17	11	6	45*
COc1cc(-c2nc3ccccc3nc2-c2ccc(O)c(OC)c2)ccc1O	-14	53*	-8	-9	21	4
O=S(=O)(c1ccc(Cl)cc1)N1CCN(c2ncnc3sccc23)CC1	·	25	46*	36	8	19
Nc1n[nH]c(-c2ccc([N+](=O)[O-])cc2[N+](=O)[O-])n1	-6	-7	1	-7	2	67*
O=C1CCSC2=C1SCc1sccc12	·	-17	·	·	2	·
Cc1ccc(-c2nn(-c3ccccc3)cc2C(=O)Nc2ccc(C)c(S(=O)(=O)N3CCOCC3)c2)cc1	-3	32	-9	-14	6	7
CC(C)(C)S(=O)N1C[C@H]2CC(=O)C(CCO)=C2[C@@H]1CCO (some centres undefined)	·	-9	·	·	4	·
COC(=O)[C@]12C[C@H](CC(=O)NCc3ccc(C)o3)C(=O)N(Cc3ccccc3)C1=C[C@H](C(C)(C)C)O[C@@H]2C	·	-44	·	·	-2	·
CCOc1ccc(C(=O)Nc2cc(-c3nc4ccccc4[nH]3)ccc2Cl)cc1[N+](=O)[O-]	-11	53*	-6	-2	8	68*
O=C(Nc1ncn[nH]1)c1ccc([N+](=O)[O-])cc1[N+](=O)[O-]	-1	-6	-12	-10	0	53*
Cn1c(=O)c2c(ncn2CC(=O)N/N=C/C(Br)=C/c2ccccc2)n(C)c1=O	-1	2	-16	-13	5	15
